By EC50 is commonly meant the concentration that produces a half-maximal response. A word on the inhibition: it is the share of the control response that was lost under treatment.

For test [1], the system named is SH-SY5Y. The test can be described thus: Neuroprotection against H202-induced oxidative stress in human SH-SY5Y cells assessed as increase in cell viability at 10 uM by MTT assay. The format is functional. A digest of the protocol: (§1)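 SH-SY5Y cells were given one of two insults: H2O2-induced oxidative stress, with cell viability read by MTT, or oxygen glucose deprivation (OGD)-induced cell damage. Compounds were tested at 10 µM, and the result is expressed as percent neuroprotection.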

Test [2] deals with SH-SY5Y. The test can be described thus: Neuroprotective activity against oxygen-glucose deprivation-induced toxicity in human SH-SY5Y cells assessed as increase in cell viability at 10 uM by MTT assay. Type of test: functional. Put shortly: as §1
In test [3] the test system is SH-SY5Y. The test can be described thus: Neuroprotective activity against oxygen-glucose deprivation-induced toxicity in human SH-SY5Y cells assessed as increase in cell viability at 1 mM by MTT assay. Type of test: functional.
Test [4] concerns SH-SY5Y. The test can be described thus: Neuroprotection against H202-induced oxidative stress in human SH-SY5Y cells assessed as increase in cell viability at 1 mM by MTT assay. Type of test: functional.
For test [5], the system named is SH-SY5Y. The test can be described thus: Neuroprotection against oxygen-glucose deprivation-induced toxicity in human SH-SY5Y cells assessed as cytoprotection by MTT assay. Type of test: functional, cell-based. A digest of the protocol: (§2)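 SH-SY5Y cells were exposed to H2O2 or to oxygen glucose deprivation (OGD) cytotoxicity. EC50 was defined as the concentration giving 50% protective effect relative to the control group. Values are averages of three independent experiments, given as mean ± SEM.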
(In general: Tetrazolium dyes change colour on reduction, which living cells bring about.)

Test [6] deals with SH-SY5Y. As to the kind of experiment: Neuroprotection against H202-induced toxicity in human SH-SY5Y cells assessed as cytoprotection by MTT assay. The format is functional, cell-based. A digest of the protocol:
as §2

The next test concerns RAW264.7. As to the kind of experiment: Inhibition of LPS-induced NO production in mouse RAW264.7 cells assessed as NO production activity at 10 uM by Griess reagent based assay. Type of test: functional. For orientation: The Griess reaction detects nitrite, a stable product of nitric oxide.
The test system of test [7] is SH-SY5Y. As to the kind of experiment: Neuroprotective activity against human SH-SY5Y cells assessed as Abeta42-induced cytotoxicity at 1 uM by MTT assay. Type of test: functional.
The test system of test [8] is SH-SY5Y. As to the kind of experiment: Neuroprotective activity against human SH-SY5Y cells assessed as Abeta42-induced cytotoxicity at 10 uM by MTT assay. The format is functional.
The subject of test [9] is SH-SY5Y. The test can be described thus: Neuroprotective activity against human SH-SY5Y cells assessed as Abeta42-induced cytotoxicity at 30 uM by MTT assay. The format is functional.

Each structure is given as a SMILES string. Active and inactive are the calls of the source.

Regarding `CC(C)=CCc1c(OCC(=O)Nc2ccc(N3CCNCC3)cc2)ccc2ccc(=O)oc12`, the results for the Activity in the test on SH-SY5Y [1] and in the test with SH-SY5Y [2] were 22.5% and 8.4%, respectively.

As to `CC(C)=CCc1c(OCC(=O)Nc2ccc(N3CCCC3)cn2)ccc2ccc(=O)oc12`, the Activity came out at 45.2% in the test with SH-SY5Y [1] and 58.2% in the test with SH-SY5Y [2].

As to `CC(C)(O)C1Cc2c(ccc3cc(-c4ccc(F)cc4)c(=O)oc23)O1` (stereo not drawn), the Activity in the test with SH-SY5Y [1] is 21.3%; with SH-SY5Y [2] it was 23.5%.

On to `CC(=O)N[C@@H](CS)C(=O)O` [ACETYLCYSTEINE], for which the Activity in the test on SH-SY5Y [3] is listed as 84.3%; with SH-SY5Y [4], 37.1%.

On to `CCN1CCN(C(=O)COc2ccc3ccc(=O)oc3c2CC=C(C)C)CC1`, for which the EC50 in the test on SH-SY5Y [5] was 12.5 µM; in the test on SH-SY5Y [6], 29.8 µM. The Activity was 33.7% with SH-SY5Y [1] and 48% in the test on SH-SY5Y [2]. The “Residual NO production” value in the test on RAW264.7 is recorded as 72.3%.

`COc1ccc2c(c1)c(CC(=O)O)c(C)n2C(=O)c1ccc(Cl)cc1` [INDOMETHACIN]: in the test on RAW264.7, the “Residual NO production” value turned out to be 53.2%.

Turning to `CC(C)(O)C1Cc2c(ccc3cc(-c4ccccc4F)c(=O)oc23)O1` (stereo not drawn), the EC50 with SH-SY5Y [5] stood at 40.1 µM; in the test with SH-SY5Y [6], 32.3 µM. Also, the results for the Activity with SH-SY5Y [1] and with SH-SY5Y [2] were 36.5% and 37.2%, respectively. In the test on RAW264.7, the “Residual NO production” value came out at 85.2%.

As to `CC(C)(O)C1Cc2c(ccc3cc(-c4cccc(F)c4)c(=O)oc23)O1` (stereo not drawn), the 50% effective concentration (EC50) came out at 18.8 µM in the test on SH-SY5Y [5] and 75.9 µM in the test on SH-SY5Y [6]. Further, the Activity is reported as 29% in the test on SH-SY5Y [1] and 41.2% with SH-SY5Y [2]. The “Residual NO production” value with RAW264.7 is 106.2%.

As for `CC(C)=CCc1c(OCC(=O)Nc2ccc(N3CCCCC3)cn2)ccc2ccc(=O)oc12`, the Activity with SH-SY5Y [1] is reported as 32.7%; in the test on SH-SY5Y [2] it was 16.8%.

`CC(C)=CCc1c(OCC(=O)N2CCCC2)ccc2ccc(=O)oc12`: the concentration for a half-maximal effect (EC50) in the test with SH-SY5Y [5] is 15.3 µM; in the test on SH-SY5Y [6], 67.3 µM. For the same compound, the Activity in the test on SH-SY5Y [1] worked out at 28%; in the test on SH-SY5Y [2], 43.6%. For the same compound, in the test with RAW264.7, the “Residual NO production” value is 75.4%.

As to `COc1cccc(-c2cc3ccc4c(c3oc2=O)CC(C(C)(C)O)O4)c1` (stereo not drawn), the results for the half-maximal effective concentration (EC50) in the test on SH-SY5Y [5] and with SH-SY5Y [6] were 13.3 µM and 30.4 µM, respectively. The Activity with SH-SY5Y [1] is reported as 31%; with SH-SY5Y [2], 42.8%. For the same compound, the “Residual NO production” value in the test on RAW264.7 turned out to be 73.3%.

Regarding `Cc1ccc(-c2cc3ccc4c(c3oc2=O)CC(C(C)(C)O)O4)cc1` (stereo not drawn), the Activity with SH-SY5Y [1] is 18.2%.

Turning to `CC(C)=CCc1c(OCC(=O)Nc2ccc(N3CCCCC3)cc2)ccc2ccc(=O)oc12`, in the test on SH-SY5Y [1], the Activity turned out to be 12.5%.

For `CC(C)=CCc1c(OCC(=O)Nc2ccc(N3CCCC3)cc2)ccc2ccc(=O)oc12`, the concentration giving a half-maximal response (EC50) in the test on SH-SY5Y [5] is 5.62 µM; with SH-SY5Y [6] it was 11.9 µM. Further, the Activity with SH-SY5Y [1] turned out to be 47.7%; with SH-SY5Y [2], 63.4%. Also, the inhibition at 1 µM with SH-SY5Y [7] came to 47.8%. Moreover, the “Residual NO production” value with RAW264.7 came to 50.4%. For the same compound, the inhibition at 10 µM in the test with SH-SY5Y [8] came out at 46.3%.

Consider `CC(C)=CCc1c(OCC(=O)N2CCOCC2)ccc2ccc(=O)oc12`, for which the EC50 in the test on SH-SY5Y [5] was more than 100 µM; in the test with SH-SY5Y [6], 27.5 µM. In addition, the Activity was 31.5% in the test on SH-SY5Y [1] and 23.2% in the test with SH-SY5Y [2]. In addition, the “Residual NO production” value in the test with RAW264.7 was found to be 74.1%.

In the case of `COc1ccc2ccc(=O)oc2c1CC=C(C)C` [OSTHOLE], the EC50 with SH-SY5Y [5] was 26.4 µM; in the test with SH-SY5Y [6], 33.3 µM. In addition, the result in the test on SH-SY5Y [7] was inactive. Further, the Activity in the test with SH-SY5Y [2] came out at 28.6%; in the test on SH-SY5Y [9], 37.1%. In the test with RAW264.7, the “Residual NO production” value is reported as 85.6%.

`CC(C)=CCc1c(OCC(=O)Nc2ccc(N3CCOCC3)cn2)ccc2ccc(=O)oc12`: the half-maximal effective concentration (EC50) stood at 9.05 µM in the test on SH-SY5Y [5] and 16.6 µM in the test on SH-SY5Y [6]. Further, the Activity in the test on SH-SY5Y [1] is 43.5%; with SH-SY5Y [2] it was 51.4%. In the test with RAW264.7, the “Residual NO production” value turned out to be 80.3%.

For `CC(C)=CCc1c(OCC(=O)Nc2ccc(N3CCOCC3)cc2)ccc2ccc(=O)oc12`, the figures for the Activity in the test on SH-SY5Y [1] and in the test with SH-SY5Y [2] were 39.5% and 13.2%, respectively.

For the compound `COc1ccc(CNC(=O)Oc2ccc3ccc(=O)oc3c2CC=C(C)C)cc1`, the figures for the EC50 with SH-SY5Y [5] and with SH-SY5Y [6] were 23.3 µM and more than 100 µM, respectively. Besides, the Activity is on record as 28.7% in the test with SH-SY5Y [1] and 35% in the test with SH-SY5Y [2]. For the same compound, the “Residual NO production” value with RAW264.7 was found to be 77.4%.

As to `CC(C)=CCc1c(OCC(=O)N2CCNCC2)ccc2ccc(=O)oc12`, the Activity was found to be 29.2% in the test with SH-SY5Y [1] and 28.2% with SH-SY5Y [2].

For the compound `CC(C)=CCc1c(OCC(=O)N2CCCCC2)ccc2ccc(=O)oc12`, the Activity in the test with SH-SY5Y [1] was determined as 5.5%.

With `CC(C)=CCc1c(OC(=O)NC2CCCCC2)ccc2ccc(=O)oc12`, the Activity in the test on SH-SY5Y [1] is recorded as 13%.

With `CC(C)=CCc1c(OCC(=O)N2CCN(C(=O)OC(C)(C)C)CC2)ccc2ccc(=O)oc12`, the results for the EC50 in the test on SH-SY5Y [5] and in the test on SH-SY5Y [6] were 3.27 µM and 10.3 µM, respectively. Also, the results for the Activity with SH-SY5Y [1] and in the test with SH-SY5Y [2] were 45.7% and 64.6%, respectively. Besides, in the test on SH-SY5Y [7], the inhibition at 1 µM amounted to 55.2%. Also, in the test with RAW264.7, the “Residual NO production” value amounted to 62.8%. Further, the inhibition at 10 µM with SH-SY5Y [8] stood at 61.4%.

Turning to `CC(C)=CCc1c(OCC(=O)Nc2ccc(N3CCNCC3)cn2)ccc2ccc(=O)oc12`, the results for the Activity in the test with SH-SY5Y [1] and in the test on SH-SY5Y [2] were 44.5% and 49.4%, respectively.

As for `CC(C)(O)C1Cc2c(ccc3cc(-c4ccccc4)c(=O)oc23)O1` (stereo not drawn), the Activity in the test on SH-SY5Y [1] is listed as 19.7%; with SH-SY5Y [2] it was 23.2%.

The values above are taken from ChEMBL document CHEMBL4699614, “Design, synthesis and biological evaluation of novel osthole-based derivatives as potential neuroprotective agents” (Bioorg Med Chem Lett, 2020).
